For eight compounds, IC50 and Relative potency results are on record in ChEMBL document CHEMBL1122838, “GABA agonists. Resolution, absolute stereochemistry, and enantioselectivity of (S)-(+)- and (R)-(-)-dihydromuscimol” (J Med Chem, 1985).

As a reminder, the IC50 is the concentration at which inhibition is half-maximal.

Structures are written as SMILES. Active and inactive are the calls of the source. The calls are words filed in the database; no cut-off is given here. A value given as a limit tells only on which side of the number the result lay.

Experiment [1] concerns the target GABA-A receptor; anion channel. The experiment can be described thus: In vitro inhibition of [3H]THIP binding to Gamma-aminobutyric acid receptor in rat brain synaptic membranes. The class given is cell membranes, Membrane. An outline of the steps: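 Radioligand 0.005 μM [3H]THIP; rat cortical synaptic membranes (0.8–1.2 mg protein) in 0.05 M Tris-citrate pH 7.1, triplicate, 15 min at 4 °C, analogue up to 100 μM. IC50 derived from displacement; three experiments averaged per concentration.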

The target in experiment [2] is Gamma-aminobutyric acid receptor subunit gamma-1 (Rattus norvegicus, UniProt P23574). The experiment can be described thus: In vitro inhibition of [3H]GABA binding to Gamma-aminobutyric acid receptor of rat brain synaptic membranes. The format is cell membranes, Membrane.
Gamma-aminobutyric acid receptor subunit gamma-1, sequence (P23574 whole entry): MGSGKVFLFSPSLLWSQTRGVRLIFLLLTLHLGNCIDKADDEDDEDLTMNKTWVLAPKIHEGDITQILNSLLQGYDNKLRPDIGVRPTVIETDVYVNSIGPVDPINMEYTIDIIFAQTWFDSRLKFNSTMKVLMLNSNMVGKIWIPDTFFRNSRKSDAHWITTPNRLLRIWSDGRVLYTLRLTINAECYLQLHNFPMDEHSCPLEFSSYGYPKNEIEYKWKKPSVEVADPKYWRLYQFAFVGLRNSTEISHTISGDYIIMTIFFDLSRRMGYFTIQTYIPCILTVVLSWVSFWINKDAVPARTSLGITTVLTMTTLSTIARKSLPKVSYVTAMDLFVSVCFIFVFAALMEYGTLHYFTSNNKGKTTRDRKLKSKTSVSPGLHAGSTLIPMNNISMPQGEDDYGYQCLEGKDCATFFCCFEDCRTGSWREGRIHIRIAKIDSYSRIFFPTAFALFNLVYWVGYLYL
The target in experiment [3] is GABA-A receptor; anion channel. The experiment can be described thus: In vitro inhibition of [3H]P4S binding to Gamma-aminobutyric acid receptor of rat brain synaptic membranes. The class given is cell membranes, Membrane.
For experiment [4], the system named is Felis catus. The experiment can be described thus: In vivo BMC-sensitive inhibitory effect on cat spinal neurons relative to that of GABA; Equal activity. The class given is functional, organism-based.
In experiment [5] the target is T1, GABA transporter (Rattus norvegicus, UniProt P31647+P23978+P31646+P48056). The experiment can be described thus: In vitro inhibition of GABA uptake in rat brain synaptosomes.
Experiment [6] deals with Felis catus. Nature of the experiment: BMC-sensitive inhibitory effect on cat spinal neurons relative to that of GABA was expressed in vivo as relative potency; Greater activity. The format is functional, organism-based.
The target of experiment [7] is T1, GABA transporter. The format is functional, cell membranes, Brain, Membrane.
Experiment [8] deals with GABA-A receptor; anion channel. The experiment can be described thus: In vitro inhibition of [3H]GABA binding to rat brain synaptic membranes. The format is cell membranes, Membrane. The essentials:
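Rat cerebral cortex synaptic membranes (0.8–1.2 mg protein) incubated in triplicate 15 min at 4 °C in 0.05 M Tris-citrate pH 7.1 with 0.005 μM [3H]GABA and analogue (up to 100 μM). Displacement used to derive IC50; each concentration mean of three experiments.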

Experiment [9] deals with Felis catus. Nature of the experiment: BMC-sensitive inhibitory effect on cat spinal neurons relative to that of GABA was expressed in vivo as relative potency; Less activity. The format is functional, organism-based.

With `NC[C@H]1CC(O)=NO1`, the results for the IC50 in [1], in experiment [2] and in [3] were 140 nM, 250 nM and 540 nM, respectively.
For the compound `NC[C@H]1CC(=O)NO1`, the Relative potency entry in experiment [4] is “Active”. For the same compound, the IC50 in [5] worked out at 70 µM.
`NCc1cc(=O)[nH]o1` [MUSCIMOL]: the 50% inhibitory concentration (IC50) in experiment [1] was 5 nM; in [2], 6 nM; in [3] it was 6 nM.
On to `NC[C@@H]1CC(=O)NO1`, for which the Relative potency entry in experiment [6] was “Active”. Moreover, the IC50 in experiment [7] was greater than 500 µM; in experiment [1], 3 nM; in experiment [2], 4 nM; in [3], 8 nM.
Consider `NCC1CC(=O)NO1` (racemic), for which, in experiment [6], the Relative potency result was “Active”. Besides, the IC50 turned out to be 130 µM in experiment [7], 5 nM in experiment [1], 18 nM in experiment [3] and 8 nM in experiment [8].
For the compound `NCc1cc(O)no1` [MUSCIMOL], the Relative potency entry in [6] is “Active”. In [7], this compound showed a half-maximal inhibitory concentration (IC50) of 320 µM.
Regarding `NC[C@H](O)CC(=O)O`, in experiment [9], the Relative potency result is “Partially active”. The IC50 in experiment [1] was determined as 300 nM; in experiment [3], 1900 nM; in experiment [5] it was 67 µM; in experiment [8] it was 1000 nM.
On to `NC[C@@H](O)CC(=O)O`, for which, in experiment [9], the Relative potency entry was “Partially active”. The IC50 is 29 µM in [7], 200 nM in experiment [1], 400 nM in experiment [2] and 900 nM in experiment [3].
